Source: article PMC9623233 (Clinical Cancer Research, 2022)

Experiment: Phase I safety and tolerability: adverse events
Type: in vivo, human
Procedure, shortened: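 Open-label 3+3 escalation of intravenous test compound. Each 4-week cycle was four weekly or two biweekly doses; later arms were biweekly with dexamethasone prophylaxis, or every 3 weeks. AEs were graded by NCI CTCAE v4.0, with laboratory tests, pulmonary function (entry FVC >70%, DLCOc >60%), vital signs, ECG and examination. DLT window: two cycles (8 weeks; 6 weeks for 3-weekly dosing).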

[1] = 12 mg/m^2/q2Wk expansion, worst grade G1
[2] = 12 mg/m^2/q2Wk expansion, worst grade G2
[3] = 12 mg/m^2/q2Wk expansion, worst grade G3
[4] = 12 mg/m^2/q2Wk with and without steroid, Total, all grades
[5] = 12 mg/m^2/q2Wk-steroid expansion, worst grade G1
[6] = 12 mg/m^2/q2Wk-steroid expansion, worst grade G2
[7] = 12 mg/m^2/q2Wk-steroid expansion, worst grade G3

C#CCN(c1ccc(C(=O)N[C@@H](CCC(=O)N[C@H](CCC(=O)O)C(=O)O)C(=O)O)cc1)[C@H]1CCc2cc3nc(CO)[nH]c(=O)c3cc21 [CT900, N-[4-[2-propyn-1-yl[(6S)-4,6,7,8-tetrahydro-2-(hydroxymethyl)-4-oxo-3H-cyclopenta [g]quinazolin-6-yl]amino]benzoyl]-l-gamma-glutamyl-D-glutamic acid]
Anemia, treatment-related [1]: 2 (8) n (%) | Aspartate aminotransferase increased, treatment-related [1]: 3 (12) n (%) | Chills, treatment-related [1]: 2 (8) n (%) | Cough, treatment-related [1]: 8 (32) n (%) | Decreased appetite, treatment-related [1]: 3 (12) n (%) | Diarrhea, treatment-related [1]: 4 (16) n (%) | Fatigue, treatment-related [1]: 12 (48) n (%) | Nausea, treatment-related [1]: 8 (32) n (%) | Pneumonitis, treatment-related [1]: 0 (0) n (%) | Pyrexia, treatment-related [1]: 3 (12) n (%) | Vomiting, treatment-related [1]: 4 (16) n (%) | Anemia, treatment-related [2]: 2 (8) n (%) | Aspartate aminotransferase increased, treatment-related [2]: 1 (4) n (%) | Chills, treatment-related [2]: 1 (4) n (%) | Cough, treatment-related [2]: 0 (0) n (%) | Decreased appetite, treatment-related [2]: 0 (0) n (%) | Diarrhea, treatment-related [2]: 1 (4) n (%) | Fatigue, treatment-related [2]: 1 (4) n (%) | Nausea, treatment-related [2]: 4 (16) n (%) | Pneumonitis, treatment-related [2]: 4 (16) n (%) | Pyrexia, treatment-related [2]: 0 (0) n (%) | Vomiting, treatment-related [2]: 0 (0) n (%) | Anemia, treatment-related [3]: 0 (0) n (%) | Aspartate aminotransferase increased, treatment-related [3]: 0 (0) n (%) | Chills, treatment-related [3]: 0 (0) n (%) | Cough, treatment-related [3]: 0 (0) n (%) | Decreased appetite, treatment-related [3]: 0 (0) n (%) | Diarrhea, treatment-related [3]: 1 (4) n (%) | Fatigue, treatment-related [3]: 0 (0) n (%) | Nausea, treatment-related [3]: 0 (0) n (%) | Pneumonitis, treatment-related [3]: 0 (0) n (%) | Pyrexia, treatment-related [3]: 0 (0) n (%) | Vomiting, treatment-related [3]: 0 (0) n (%) | Anemia, treatment-related [4]: 8 (20) n (%) | Aspartate aminotransferase increased, treatment-related [4]: 7 (18) n (%) | Chills, treatment-related [4]: 4 (10) n (%) | Cough, treatment-related [4]: 9 (23) n (%) | Decreased appetite, treatment-related [4]: 4 (10) n (%) | Diarrhea, treatment-related [4]: 9 (23) n (%) | Fatigue, treatment-related [4]: 21 (53) n (%) | Nausea, treatment-related [4]: 16 (40) n (%) | Pneumonitis, treatment-related [4]: 8 (20) n (%) | Pyrexia, treatment-related [4]: 7 (18) n (%) | Vomiting, treatment-related [4]: 4 (10) n (%) | Anemia, treatment-related [5]: 1 (6.7) n (%) | Aspartate aminotransferase increased, treatment-related [5]: 3 (20) n (%) | Chills, treatment-related [5]: 1 (6.7) n (%) | Cough, treatment-related [5]: 1 (6.7) n (%) | Decreased appetite, treatment-related [5]: 1 (6.7) n (%) | Diarrhea, treatment-related [5]: 2 (13.3) n (%) | Fatigue, treatment-related [5]: 6 (40) n (%) | Nausea, treatment-related [5]: 4 (26.7) n (%) | Pneumonitis, treatment-related [5]: 1 (6.7) n (%) | Pyrexia, treatment-related [5]: 4 (26.7) n (%) | Vomiting, treatment-related [5]: 0 (0) n (%) | Anemia, treatment-related [6]: 1 (6.7) n (%) | Aspartate aminotransferase increased, treatment-related [6]: 0 (0) n (%) | Chills, treatment-related [6]: 0 (0) n (%) | Cough, treatment-related [6]: 0 (0) n (%) | Decreased appetite, treatment-related [6]: 0 (0) n (%) | Diarrhea, treatment-related [6]: 0 (0) n (%) | Fatigue, treatment-related [6]: 2 (13.3) n (%) | Nausea, treatment-related [6]: 0 (0) n (%) | Pneumonitis, treatment-related [6]: 3 (20) n (%) | Pyrexia, treatment-related [6]: 0 (0) n (%) | Vomiting, treatment-related [6]: 0 (0) n (%) | Anemia, treatment-related [7]: 2 (13.3) n (%) | Aspartate aminotransferase increased, treatment-related [7]: 0 (0) n (%) | Chills, treatment-related [7]: 0 (0) n (%) | Cough, treatment-related [7]: 0 (0) n (%) | Decreased appetite, treatment-related [7]: 0 (0) n (%) | Diarrhea, treatment-related [7]: 1 (6.7) n (%) | Fatigue, treatment-related [7]: 0 (0) n (%) | Nausea, treatment-related [7]: 0 (0) n (%) | Pneumonitis, treatment-related [7]: 0 (0) n (%) | Pyrexia, treatment-related [7]: 0 (0) n (%) | Vomiting, treatment-related [7]: 0 (0) n (%) | Drug-related, predominantly low-grade pneumonitis (all patients, 10/109): 9% | Fatal pneumonitis (during the trial): no cases of fatal pneumonitis | Recommended phase II dose/schedule (intravenous): 12 mg/m^2/q2Wk | Drug-related NCI CTCAE ≥grade 3 events (qWk schedule 1-6 mg/m^2, 21 patients: anemia, cellulitis, pneumonitis): three
